Measurements collected from several papers.
Transmembrane protease serine 6: Transmembrane protease serine 6 (Homo sapiens, UniProt Q8IU80)
Palmitoyl-protein thioesterase 1: Palmitoyl-protein thioesterase 1 (Homo sapiens, UniProt P50897)

Compound | target | effect on | mode | method | concentration | endpoint | value
CNc1ncc2c(/C=C/C(=O)N3CCC(OC)CC3)nn(Cc3cccc(C(F)(F)F)c3)c2n1 | Cyclin-dependent kinase 6, with cyclin D2 (CDK6, Homo sapiens, UniProt Q00534) | enzyme activity | inhibitor | radiometric | 1 µM | remaining activity | 92%
C=CC(=O)N1CCC(COCC(=O)N2CCN(c3nc(-c4cnc(N)nc4C(F)F)nc(N4CCOC[C@@H]4C)n3)CC2)CC1 | Protein kinase C delta type (PRKCD, Homo sapiens, UniProt Q05655) | binding |  | competition with immobilised ligand | 1 µM | remaining binding | 100%
Cc1cc([C@@H](C)Nc2ccccc2C(=O)O)c2nc(N3CCC(F)(F)CC3)c(C#N)c(=O)n2c1 | SRSF protein kinase 3 (SRPK3, Homo sapiens, UniProt Q9UPE1) | binding |  | competition with immobilised ligand | 10 µM | remaining binding | 96%
CC[C@@H](C)[C@H](NC(=O)[C@H](Cc1cscn1)NC(=O)CCc1ccccc1)C(=O)N[C@@H](CCCNC(=N)N)C(=O)c1nc2ccccc2s1 | Transmembrane protease serine 6 | enzyme activity | inhibitor |  | 0.1 µM | remaining activity | 1%
COc1cc(-c2cncc3c2CN(C)Cc2cc(N4CCNCC4)ccc2-3)cc(OC)c1OC | Epidermal growth factor receptor (EGFR, Homo sapiens, UniProt P00533, L858R) | enzyme activity | inhibitor |  | 1 µM | remaining activity | 36%
CC(C)C[C@@H](C(=O)N[C@@H](CCCNC(=N)N)C(=O)c1nc2ccccc2s1)N(C)C(=O)[C@H](Cc1cscn1)NC(=O)CCc1ccccc1 | Transmembrane protease serine 6 | enzyme activity | inhibitor |  | 0.1 µM | remaining activity | 19%
O=C([O-])CCCCCCCNC(=O)c1ccccc1O.[Na+] | Palmitoyl-protein thioesterase 1 | enzyme activity | inhibitor |  | 125 µM | inhibition | 9.21%
N=C(N)NCCC[C@H](NC(=O)[C@@H](NC(=O)[C@H](Cc1cscn1)NC(=O)CCc1ccccc1)C1CC1)C(=O)c1nc2ccccc2s1 | Transmembrane protease serine 6 | enzyme activity | inhibitor |  | 0.1 µM | remaining activity | 88%
CC1CNC(=O)NC1=O (stereo not drawn) | Palmitoyl-protein thioesterase 1 | enzyme activity | inhibitor |  | 125 µM | inhibition | -1.19%
